Values belong to the molecule of their own block, whether it stands above or below them. Calls of active or inactive are those of the source. No cut-off for these calls is given here.
Tests used:
[1] = tested on: B16-F10; test: Induction of ROS generation in mouse B16F10 cells at IC50 to 2 X IC50 after 72 hrs by rhodamine123/propidium iodide staining-based FACS analysis; type: functional, cell-based
Summary of the method: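 B16F10 cells, 11·10^4 per well, treated 72 h at IC50 or 2×IC50, then given fresh medium with dihydrorhodamine 123 at a final 5 µg/mL for 30 min. Cells washed, resuspended in PBS and read by flow cytometry for Rh123 and PI fluorescence (excitation 500 nm, emission 536 nm). Rh123+ cells scored ROS-positive regardless of PI. Three experiments in duplicate, mean ± S.E.M.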

[2] = tested on: B16-F10; test: Induction of apoptosis in mouse B16F10 cells assessed as necrotic cells at 2 X IC50 after 72 hrs by annexin V-FITC/propidium iodide staining-based FACS analysis (reference value: 4.0 +/- 0.6%); type: functional
[3] = tested on: B16-F10; test: Induction of apoptosis in mouse B16F10 cells assessed as necrotic cells at IC50 after 72 hrs by annexin V-FITC/propidium iodide staining-based FACS analysis (reference value: 4.0 +/- 0.6%); type: functional
[4] = tested on: B16-F10; test: Induction of apoptosis in mouse B16F10 cells assessed as total apoptotic cells at 2 X IC50 after 72 hrs by annexin V-FITC/propidium iodide staining-based FACS analysis (reference value: 13.7 +/- 2.7%); type: functional
[5] = tested on: B16-F10; test: Induction of apoptosis in mouse B16F10 cells assessed as total apoptotic cells at IC50 after 72 hrs by annexin V-FITC/propidium iodide staining-based FACS analysis (reference value: 13.7 +/- 2.7%); type: functional
[6] = tested on: B16-F10; test: Induction of apoptosis in mouse B16F10 cells assessed as late apoptotic cells at 2 X IC50 after 72 hrs by annexin V-FITC/propidium iodide staining-based FACS analysis (reference value: 9.8 +/- 2.2%); type: functional
[7] = tested on: B16-F10; test: Induction of apoptosis in mouse B16F10 cells assessed as late apoptotic cells at IC50 after 72 hrs by annexin V-FITC/propidium iodide staining-based FACS analysis (reference value: 9.8 +/- 2.2%); type: functional
[8] = tested on: B16-F10; test: Induction of apoptosis in mouse B16F10 cells assessed as early apoptotic cells at 2 X IC50 after 72 hrs by annexin V-FITC/propidium iodide staining-based FACS analysis (reference value: 3.9 +/- 0.4%); type: functional
[9] = tested on: B16-F10; test: Induction of apoptosis in mouse B16F10 cells assessed as early apoptotic cells at IC50 after 72 hrs by annexin V-FITC/propidium iodide staining-based FACS analysis (reference value: 3.9 +/- 0.4%); type: functional
[10] = tested on: B16-F10; test: Induction of apoptosis in mouse B16F10 cells assessed as normal cells at IC50 after 72 hrs by annexin V-FITC/propidium iodide staining-based FACS analysis (reference value: 77.9 +/- 1.5%); type: functional
[11] = tested on: B16-F10; test: Cytotoxicity against mouse B16F10 cells after 72 hrs by MTT assay; type: functional, cell-based; conditions: B16-F10, 72 h
Summary of the method: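 B16F10 cells (DMEM, 2 mM glutamine, 10% heat-inactivated FCS, penicillin/streptomycin; subconfluent) seeded at 11·10^3 per well and exposed to 0–80 µg/mL for 72 h. Compounds were diluted from a 10 mg/mL stock in 50% DMSO/PBS. MTT 0.5 mg/mL for 2 h, formazan dissolved in DMSO, absorbance at 550 nm. Viability is relative to untreated controls; IC50 from four assays of six replicates, mean ± S.E.M.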

[12] = tested on: B16-F10; test: Induction of apoptosis in mouse B16F10 cells assessed as normal cells at 2 X IC50 after 72 hrs by annexin V-FITC/propidium iodide staining-based FACS analysis (reference value: 77.9 +/- 1.5%); type: functional
[13] = target: Protease (Human immunodeficiency virus 1, UniProt Q9YQ12); test: Inhibition of HIV1 recombinant protease expressed in Escherichia coli using Abz-Ala-Arg-Val-Nle-Tyr(NO2)-Glu-Ala-Nle-NH2 as substrate by FRET assay
Chain of Protease (Q9YQ12 whole entry): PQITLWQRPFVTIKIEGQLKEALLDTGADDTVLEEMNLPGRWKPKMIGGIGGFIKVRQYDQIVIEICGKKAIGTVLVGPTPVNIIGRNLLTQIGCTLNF

Compound: CC(C)(CC(=O)O)CC(=O)O[C@H]1CC[C@]2(C)[C@H]3CC=C4[C@@H]5CC(C)(C)CC[C@]5(C(=O)OCc5ccccc5)CC[C@@]4(C)[C@]3(C)CC[C@H]2C1(C)C
Activity [1]: Active
Activity [2]: 6.4%
Activity [3]: 5.3%
Activity [4]: 88.8%
Activity [5]: 86.5%
Activity [6]: 36.1%
Activity [7]: 42.6%
Activity [8]: 52.8%
Activity [9]: 44%
Activity [10]: 8.3%
IC50 [11]: 14.2 µM
Activity [12]: 4.9%

Compound: CC1(C)CC[C@]2(C(=O)OCc3ccccc3)CC[C@]3(C)C(=CC[C@@H]4[C@@]5(C)C[C@@H](O)[C@H](O)C(C)(C)[C@@H]5CC[C@]43C)[C@@H]2C1 [BENZYL MASLINATE]
Activity [2]: 0.1%
Activity [3]: 0.3%
Activity [4]: 88.4%
Activity [5]: 94.7%
Activity [6]: 2.2%
Activity [7]: 10.6%
Activity [8]: 86.2%
Activity [9]: 84.2%
Activity [10]: 5%
IC50 [11]: 19 µM
Activity [12]: 11.3%

Compound: CC1(C)CC[C@]2(C(=O)OCc3ccccc3)CC[C@]3(C)C(=CC[C@@H]4[C@@]5(C)CC[C@H](O)C(C)(C)[C@@H]5CC[C@]43C)[C@@H]2C1
Activity [2]: 4.1%
Activity [3]: 4.3%
Activity [4]: 41.6%
Activity [5]: 27.8%
Activity [6]: 18.6%
Activity [7]: 12.2%
Activity [8]: 23%
Activity [9]: 15.6%
Activity [10]: 67.9%
IC50 [11]: 52.2 µM
Activity [12]: 54.3%

Compound: CC(C)(CC(=O)O)CC(=O)O[C@@H]1C[C@]2(C)[C@H]3CC=C4[C@@H]5CC(C)(C)CC[C@]5(C(=O)OCc5ccccc5)CC[C@@]4(C)[C@]3(C)CC[C@H]2C(C)(C)[C@H]1O
Activity [1]: Active
Activity [2]: 5.6%
Activity [3]: 1.8%
Activity [4]: 92.2%
Activity [5]: 62.8%
Activity [6]: 65.3%
Activity [7]: 46.3%
Activity [8]: 26.9%
Activity [9]: 16.5%
Activity [10]: 35.4%
IC50 [11]: 28.3 µM
Activity [12]: 2.2%

Compound: CC1(C)CC[C@]2(C(=O)OCc3ccccc3)CC[C@]3(C)C(=CC[C@@H]4[C@@]5(C)C[C@@H](OC(=O)c6ccccc6C(=O)O)[C@H](OC(=O)c6ccccc6C(=O)O)C(C)(C)[C@@H]5CC[C@]43C)[C@@H]2C1
IC50 [13]: 1.9 µM

Further lines, with some results ahead:

IC50 [13]: 2.3 µM
Compound: CC1(C)CC[C@]2(C(=O)O)CC[C@]3(C)C(=CC[C@@H]4[C@@]5(C)C[C@@H](OC(=O)c6ccccc6C(=O)O)[C@H](OC(=O)c6ccccc6C(=O)O)C(C)(C)[C@@H]5CC[C@]43C)[C@@H]2C1

IC50 [13]: 62.7 µM
Compound: CC1(C)CC[C@]2(C(=O)O)CC[C@]3(C)C(=CC[C@@H]4[C@@]5(C)C[C@@H](O)[C@H](O)C(C)(C)[C@@H]5CC[C@]43C)[C@@H]2C1 [MASLINIC ACID]
Activity [2]: 2%
Activity [3]: 11.7%
Activity [4]: 89.8%
Activity [5]: 74.9%
Activity [6]: 21%
Activity [7]: 54.2%
Activity [8]: 68.8%
Activity [9]: 20.8%
Activity [10]: 10.9%
IC50 [11]: 36.2 µM
Activity [12]: 8.3%

IC50 [13]: 150 µM
Compound: CCCCCC(=O)O[C@@H]1C[C@]2(C)[C@H]3CC=C4[C@@H]5CC(C)(C)CC[C@]5(C(=O)OCc5ccccc5)CC[C@@]4(C)[C@]3(C)CC[C@H]2C(C)(C)[C@H]1OC(=O)CCCCC

IC50 [13]: 3.9 µM
Compound: CC1(C)CC[C@]2(C(=O)OCc3ccccc3)CC[C@]3(C)C(=CC[C@@H]4[C@@]5(C)C[C@@H](OC(=O)CCCC(=O)O)[C@H](OC(=O)CCCC(=O)O)C(C)(C)[C@@H]5CC[C@]43C)[C@@H]2C1

IC50 [13]: 5.2 µM
Compound: CC1(C)CC[C@]2(C(=O)OCc3ccccc3)CC[C@]3(C)C(=CC[C@@H]4[C@@]5(C)C[C@@H](OC(=O)CCC(=O)O)[C@H](OC(=O)CCC(=O)O)C(C)(C)[C@@H]5CC[C@]43C)[C@@H]2C1

IC50 [13]: 14.2 µM
Compound: CC1(C)CC[C@]2(C(=O)O)CC[C@]3(C)C(=CC[C@@H]4[C@@]5(C)C[C@@H](OC(=O)c6ccccc6C(=O)O)[C@H](O)C(C)(C)[C@@H]5CC[C@]43C)[C@@H]2C1

IC50 [13]: 14.3 µM
Compound: CC(C)(CC(=O)O)CC(=O)O[C@@H]1C[C@]2(C)[C@H]3CC=C4[C@@H]5CC(C)(C)CC[C@]5(C(=O)O)CC[C@@]4(C)[C@]3(C)CC[C@H]2C(C)(C)[C@H]1O
